We go through ten compounds from article PMC4083419 (Nature Communications, 2014).

Like-named read-outs stand apart in the source and are kept apart here.

As a reminder, the Kd is the equilibrium constant for the complex coming apart. The term Km denotes the concentration of substrate that gives half-maximal velocity.

The target in experiment [1] is T1, PhENR (Pyrococcus horikoshii, UniProt O58586). The experiment can be described thus: UV-visible difference titration of ligands with PhENR. The format is binding. In short, it runs like this:
(§1)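 UV–visible difference titrations at 25 °C in tandem cuvettes. Putative ligand (enones, enals, a quinone or a hydroxybenzaldehyde) was added both to enzyme solution in the sample cell and to 50 mM Tris-HCl pH 7.5 buffer in the reference cell. Spectral changes were followed as a function of ligand concentration.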

Experiment [2] addresses T2, TtENR (Thermus thermophilus, UniProt P83818).
T2 sequence (P83818 1-178): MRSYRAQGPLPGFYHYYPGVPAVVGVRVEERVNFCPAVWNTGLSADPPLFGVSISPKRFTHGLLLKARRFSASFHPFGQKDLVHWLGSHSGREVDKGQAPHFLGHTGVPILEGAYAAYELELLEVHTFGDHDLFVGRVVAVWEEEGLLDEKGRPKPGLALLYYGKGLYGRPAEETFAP
The experiment can be described thus: UV-visible difference titration of ligands with TtENR. The class given is binding. In short, it runs like this: as §1

For experiment [3], the target named is T1, PhENR. The experiment can be described thus: Biocatalytic transformations with PhENR. As to conditions: for acceptance as substrate: substrate scope. The class given is biochemical. In short, it runs like this:
(§2)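 Substrate (10 mM) was reduced with NADH or NADPH (15 mM) and enzyme in 50 mM buffer. The initial aerobic screen used Tris-HCl at pH 7, 8 or 9. Optimised anaerobic runs used degassed buffer under an Ar flush: 50 mM phosphate for TtENR, 50 mM Tris-HCl for PhENR, both pH 7, with NADPH. Mixtures were shaken 24 h at 30 °C, 120 r.p.m., then EtOAc-extracted. Conversion was read by achiral GC, e.e. by chiral GC or HPLC. One substrate was given in DMF (1% final).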

Experiment [4] deals with T2, TtENR. The experiment can be described thus: Biocatalytic transformations with TtENR. The format is biochemical. As to conditions: for acceptance as substrate: substrate scope, Table 1. Summed up:
as §2

For experiment [5], the target named is T1, PhENR. The experiment can be described thus: Stopped-flow reductive half reaction of PhENR. The class given is biochemical. Conditions: monophasic, 37 °C, 100 mM Tris-HCl pH 7.4. Summed up:
(§3)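 Anoxic stopped-flow at 37 °C in a glove box, single-mixing mode. Enzyme was mixed with NADPH or NADH at 0.4–10.0 mM in 100 mM Tris-HCl pH 7.4, with nitrogen-flushed buffers. Flavin reduction was monitored as A458 change with a diode-array detector.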

The target in experiment [6] is T2, TtENR. The experiment in a line: Stopped-flow reductive half reaction of TtENR. As to conditions: monophasic, 37 °C, 100 mM Tris-HCl pH 7.4. The format is biochemical. Summed up: as §3
For experiment [7], the target named is T2, TtENR. The experiment in a line: Steady-state turnover. The class given is biochemical. As to conditions: NADPH and dioxygen as substrates, 50 mM potassium phosphate pH 7.0, 75 °C.
Experiment [8] concerns yeast OYE. Conditions: cited from earlier work; for rate of reduction of the flavin cofactor: biphasic kinetics.
For experiment [9], the target named is yeast OYE. Conditions: read-out: dissociation constant (Kd); cited from earlier work.
The target of experiment [10] is T2, TtENR. The experiment can be described thus: Stopped-flow reoxidation of reduced TtENR. The class given is biochemical. As to conditions: air-saturated buffer. Summed up:
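Enzyme in 50 mM potassium phosphate pH 7.0 was reduced anoxically with sodium dithionite, and excess dithionite was removed on a desalting column inside a glove box. Reduced enzyme was mixed in single-mixing stopped-flow at 37 °C with substrate at various concentrations or with air-saturated buffer. FMN reoxidation was followed at A458 by diode array. Curves were fitted with a two-exponential function.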

T1 sequence (O58586 whole entry): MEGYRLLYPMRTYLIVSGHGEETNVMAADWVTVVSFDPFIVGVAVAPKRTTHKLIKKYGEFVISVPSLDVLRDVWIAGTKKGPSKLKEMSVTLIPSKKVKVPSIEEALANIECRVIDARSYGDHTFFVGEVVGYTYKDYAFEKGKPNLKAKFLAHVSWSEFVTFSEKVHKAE

For the compound `O=Cc1ccc(O)cc1` [pHB, p-hydroxybenzaldehyde], the results for the Kd on PhENR [1] and at TtENR [2] were 36 µM and 25 µM, respectively.
For `O=C1C=CC(=O)C=C1` [1,4-benzoquinone], the Kd at PhENR [1] is 1800 µM; at TtENR [2] it was 580 µM.
`CC(C)=CCCC(C)=CC=O` (mixture of isomers) [Compound 4a, citral]: the acceptance as substrate result on PhENR [3] (Table 1) and on TtENR [4] was “good substrates” in each case.
As to `CC1CC(=O)N(c2ccccc2)C1=O` (racemic) [Compound 5b, rac-N-phenyl-2-methylsuccinimide], the “stereopreference compared with typical OYEs” value on PhENR [3] and at TtENR [4] was “inverted stereopreference” in each case. For the same compound, the acceptance as substrate entry at PhENR [3] (Table 1) and on TtENR [4] was “good substrates” throughout.
Turning to `NC(=O)C1=CN([C@@H]2O[C@H](COP(=O)(O)OP(=O)(O)OC[C@H]3O[C@@H](n4cnc5c(N)ncnc54)[C@H](OP(=O)(O)O)[C@@H]3O)[C@@H](O)[C@H]2O)C=CC1` [NADPH], the “reductive rate (kred)” value came out at 0.06 s⁻¹ on PhENR [5] and 0.15 s⁻¹ on TtENR [6]. The compound also yielded a turnover rate kcat at TtENR [7] of 0.36 s⁻¹. The Km on TtENR [7] (read-out: KM(NADPH)) stood at 50 µM. In addition, the “rate of reduction of the flavin cofactor” value with yeast OYE [8] (first printed rate) is 1.18 s⁻¹; with yeast OYE [8] (second printed rate) it was 0.3 s⁻¹.
For `O=C1C=CCCC1` [Compound 1a, 2-Cyclohexen-1-one], the figures for the Kd on PhENR [1], at TtENR [2] and on yeast OYE [9] were 76000 µM, 40000 µM and 32 µM, respectively. Also, the acceptance as substrate entry on PhENR [3] (Table 1) and on TtENR [4] was “accepted but at lower conversion rates” each time. For the same compound, the oxidative rate kox in the experiment on yeast OYE [8] is 102 s⁻¹.
For the compound `NC(=O)C1=CN([C@@H]2O[C@H](COP(=O)(O)OP(=O)(O)OC[C@H]3O[C@@H](n4cnc5c(N)ncnc54)[C@H](O)[C@@H]3O)[C@@H](O)[C@H]2O)C=CC1` [NADH], the “reductive rate (kred)” value on TtENR [6] was 0.25 s⁻¹.
Consider `CC1=CC(=O)CC(C)(C)C1=O` [Compound 2a, 2,6,6-trimethylcyclohex-2-ene-1,4-dione], for which the “stereopreference compared with typical OYEs” value on PhENR [3] and at TtENR [4] was “inverted stereopreference” in each case. For the same compound, the acceptance as substrate result at PhENR [3] (Table 1) and at TtENR [4] was “good substrates” each time.
On to `CC/C=C(\C)C=O` [Compound 3a, (E)-2-methylpent-2-enal], for which, at PhENR [3] (Table 1), the conversion result is on record as “full conversion” and the acceptance as substrate result is given as “good substrates”. The acceptance as substrate result on TtENR [4] was “good substrates”.
Regarding `O=O` [dioxygen], the “kox, reoxidation of the cofactor” value on TtENR [10] amounted to 57 s⁻¹.
